Assay results from ChEMBL document CHEMBL4706589, “Discovery of 5-bromo-4-phenoxy-N-phenylpyrimidin-2-amine derivatives as novel ULK1 inhibitors that block autophagy and induce apoptosis in non-small cell lung cancer” (Eur J Med Chem, 2020).
The source made the active and inactive calls. No cut-off for these calls is given here.

Columns and labels:
[1] = molecular target: T1, Serine/threonine-protein kinase ULK1 (Homo sapiens) (UniProt O75385); experiment: Inhibition of ULK1 mediated autophagy in human A549 cells assessed as reduction in conversion of LC3 1 to LC3-2 at 2 to 8 uM measured after 1 hrs by Western blot analysis; assay type: cell-based; settings: dose 2-8 µM
T1 sequence (whole entry): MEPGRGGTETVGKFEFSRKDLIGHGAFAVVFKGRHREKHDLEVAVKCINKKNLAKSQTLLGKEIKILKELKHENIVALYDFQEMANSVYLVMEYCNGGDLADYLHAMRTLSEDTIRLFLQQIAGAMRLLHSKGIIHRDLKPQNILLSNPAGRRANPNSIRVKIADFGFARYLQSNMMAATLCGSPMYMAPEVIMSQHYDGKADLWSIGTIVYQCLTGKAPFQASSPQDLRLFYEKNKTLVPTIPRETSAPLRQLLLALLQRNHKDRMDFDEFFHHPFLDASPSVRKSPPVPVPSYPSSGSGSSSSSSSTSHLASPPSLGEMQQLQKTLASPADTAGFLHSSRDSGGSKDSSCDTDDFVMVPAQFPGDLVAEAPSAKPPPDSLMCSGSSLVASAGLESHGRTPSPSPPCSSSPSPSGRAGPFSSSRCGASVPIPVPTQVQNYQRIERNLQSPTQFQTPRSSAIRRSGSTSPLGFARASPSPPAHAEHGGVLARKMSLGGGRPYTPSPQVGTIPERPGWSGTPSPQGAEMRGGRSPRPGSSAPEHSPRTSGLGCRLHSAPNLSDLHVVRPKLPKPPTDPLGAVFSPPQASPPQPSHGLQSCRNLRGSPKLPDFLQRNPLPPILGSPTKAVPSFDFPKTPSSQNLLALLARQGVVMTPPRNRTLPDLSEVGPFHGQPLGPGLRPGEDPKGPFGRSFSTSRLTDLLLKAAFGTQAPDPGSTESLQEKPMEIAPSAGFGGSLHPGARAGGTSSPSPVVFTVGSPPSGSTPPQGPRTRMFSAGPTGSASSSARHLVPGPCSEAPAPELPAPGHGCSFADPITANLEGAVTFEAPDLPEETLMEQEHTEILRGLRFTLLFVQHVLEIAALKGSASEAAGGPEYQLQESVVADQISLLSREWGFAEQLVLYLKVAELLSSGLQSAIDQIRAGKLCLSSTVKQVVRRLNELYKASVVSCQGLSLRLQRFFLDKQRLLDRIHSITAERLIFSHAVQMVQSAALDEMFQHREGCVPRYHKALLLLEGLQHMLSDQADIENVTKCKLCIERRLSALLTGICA
Outline: (§1)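 Treated A549 cells, adherent and floating, were collected and lysed in RIPA buffer with protease and phosphatase inhibitors. Lysates were spun at 12,000 g, 4 °C, 15 min, and protein measured by BCA. Proteins were run on SDS-PAGE and moved to nitrocellulose, blocked 1 h in TBST with 5% skim milk, and probed overnight at 4 °C with primary antibodies. HRP secondary antibody was applied 1 h at room temperature, with ECL detection.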

A549 [2] = experiment: Induction of apoptosis in human A549 cells assessed as morphological changes upto 8 uM incubated for 24 hrs in dark by Hoechst 33258 staining based fluorescence microscopy; settings: dose microM <=8, time 24.0 hrs
[3] = molecular target: T1, Serine/threonine-protein kinase ULK1 (Homo sapiens); experiment: Inhibition of human ULK1 in human A549 cells under nutrient starvation condition assessed as decrease in phosphorylated-Beclin 1(ser15) level by immunoblotting analysis; assay type: cell-based; outline: as §1
[4] = molecular target: T1, Serine/threonine-protein kinase ULK1 (Homo sapiens); experiment: Inhibition of ULK1 mediated autophagy in human A549 cells assessed as p62 degradation at 2 to 8 uM measured after 1 hrs by Western blot analysis; assay type: cell-based; settings: dose 2-8 µM; outline: as §1
[5] = molecular target: T1, Serine/threonine-protein kinase ULK1 (Homo sapiens); experiment: Induction of downregulation of ULK1-mediated autophagy in human A549 cells assessed as phosphorylation at Ser317 preincubated for 24 hrs by Western blot analysis; assay type: cell-based; settings: dose microM <=8, time 24.0 hrs; outline: as §1
A549 [6] = experiment: Induction of apoptosis in human A549 cells assessed as increase in caspase 3 protein expression at 2 to 8 uM by Western blot analysis; assay type: functional, cell-based; settings: dose 2-8 µM; outline: as §1
MDA-MB-468 = experiment: Antiproliferative activity against human MDA-MB-468 cells assessed as reduction in cell viability after 24 hrs by MTT assay; assay type: functional, cell-based; settings: MDA-MB-468, 24 h
Outline: (§2)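 Cells seeded at 5.5 × 10⁴ cells/mL in 96-well plates and grown 24 h before exposure to graded compound concentrations. Viability read by MTT after 24 h. A549, MCF-7 and MDA-MB-468 were kept in DMEM with 10% FBS under 5% CO₂; HL60 and U937 in RPMI 1640 with 10% FBS. IC50 taken as mean of triplicate tests.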

[7] = molecular target: T1, Serine/threonine-protein kinase ULK1 (Homo sapiens); experiment: Inhibition of ULK1 mediated autophagy in human A549 cells assessed as decrease in beclin1 level at 2 to 8 uM measured after 1 hrs by Western blot analysis; assay type: cell-based; settings: dose 2-8 µM; outline: as §1
[8] = molecular target: T1, Serine/threonine-protein kinase ULK1 (Homo sapiens); experiment: Inhibition of human ULK1 in human A549 cells under normal condition assessed as decrease in phosphorylated-Atg13 (ser318) level by immunoblotting analysis; assay type: cell-based; outline: as §1
[9] = molecular target: T1, Serine/threonine-protein kinase ULK1 (Homo sapiens); experiment: Inhibition of human ULK1 in human A549 cells under normal condition assessed as decrease in phosphorylated-Beclin 1(ser15) level by immunoblotting analysis; assay type: cell-based; outline: as §1
A549 [10] = experiment: Induction of apoptosis in human A549 cells assessed as reduction in Bcl2 protein expression at 2 to 8 uM by Western blot analysis; assay type: functional, cell-based; settings: dose 2-8 µM; outline: as §1
[11] = molecular target: T1, Serine/threonine-protein kinase ULK1 (Homo sapiens); experiment: Inhibition of recombinant human ULK1 at 10 uM preincubated for 60 mins followed by substrate addition and measured after 30 mins by ADP-glo assay; settings: time 90.0 min
Outline: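 Recombinant ULK1 activity was measured by ADP-Glo luminescence of ADP formed, in 40 mM Tris pH 7.5, 20 mM MgCl₂, 0.1 mg/ml BSA and […]. After the kinase reaction, plates were mixed 2 min and held 40 min at room temperature. Detection reagent was then added for 30 min at room temperature before luminescence was read.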

A549 [12] = experiment: Induction of apoptosis in human A549 cells assessed as increase in Bax protein expression at 2 to 8 uM by Western blot analysis; assay type: functional, cell-based; settings: dose 2-8 µM; outline: as §1
MCF7 = experiment: Antiproliferative activity against human MCF-7 cells assessed as reduction in cell viability after 24 hrs by MTT assay; assay type: functional, cell-based; settings: MCF7, 24 h; outline: as §2
[13] = molecular target: T1, Serine/threonine-protein kinase ULK1 (Homo sapiens); experiment: Inhibition of human ULK1 in human A549 cells under nutrient starvation condition assessed as decrease in phosphorylated- Atg13 (ser318) level by immunoblotting analysis; assay type: cell-based; outline: as §1
HL-60 = experiment: Antiproliferative activity against human HL60 cells assessed as reduction in cell viability after 24 hrs by MTT assay; assay type: functional, cell-based; settings: HL-60, 24 h; outline: as §2
[14] = molecular target: T1, Serine/threonine-protein kinase ULK1 (Homo sapiens); experiment: Inhibition of ULK1 mediated autophagy in human A549 cells transfected with GFP-mRFP-LC3 assessed as increase in LC3 puncta measured after 6 hrs by fluorescence microscopic analysis; assay type: cell-based
Outline: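 A549 cells were transfected with GFP/mRFP-LC3 for 6 h. Transfected cells were used 24 h later, and LC3 puncta were examined by fluorescence microscopy.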

A549 [15] = experiment: Antiproliferative activity against human A549 cells assessed as reduction in cell viability after 24 hrs by MTT assay; assay type: functional, cell-based; settings: A549, 24 h; outline: as §2
U-937 = experiment: Antiproliferative activity against human U937 cells assessed as reduction in cell viability after 24 hrs by MTT assay; assay type: functional, cell-based; settings: U-937, 24 h; outline: as §2

Structure (SMILES): COc1cc(Nc2ncc(Br)c(Oc3ccc([N+](=O)[O-])cc3F)n2)cc(OC)c1OC
- inhibition [1]: Active
- Activity (A549 [2]): Dose-dependent effect
- inhibition [3]: Active
- Activity [4]: Active
- Activity [5]: Dose-dependent effect
- Activity (A549 [6]): Active
- IC50 (MDA-MB-468): 16.8 µM
- inhibition [7]: Active
- Activity [8]: Active
- inhibition [9]: Active
- Activity (A549 [10]): Active
- inhibition [11]: 99.2%
- Activity (A549 [12]): Active
- IC50 (MCF7): 19.6 µM
- inhibition [13]: Active
- IC50 (HL-60): 10.9 µM
- Activity [14]: Active
- IC50 (A549 [15]): 1.94 µM
- IC50 (U-937): 12.9 µM
